Data: ChEMBL document CHEMBL1124397, “A novel class of "GABAergic" agents: 1-aryl-3-(aminoalkylidene)oxindoles” (J Med Chem, 1989)

Tests used:
[1] = target: GABA-A receptor; anion channel (Rattus norvegicus) (UniProt O09028+P15431+P18506+P18508+P19969+P20236+P23574+P23576+P28471+P28473+P30191+P62813+P63079+P63138+Q91ZM7+Q9ES14); assay: Antagonism of mercaptopropionic acid (MPA) induced convulsions in mouse; assay type: functional, organism-based
[2] = tested on: Mus musculus; assay: Activity to antagonise cyclic GMP after administration of isoniazid in mouse brain; value ranges from 3.2-10; assay type: functional
[3] = tested on: P23576; assay: Administered at a dose 320 umol/kg intraperitoneally before [3H]Flunitrazepam ([3H]-FNP) in mouse brain expressed as percent of control; assay type: functional, tissue-based
Sequence of P23576 (P23576 whole entry): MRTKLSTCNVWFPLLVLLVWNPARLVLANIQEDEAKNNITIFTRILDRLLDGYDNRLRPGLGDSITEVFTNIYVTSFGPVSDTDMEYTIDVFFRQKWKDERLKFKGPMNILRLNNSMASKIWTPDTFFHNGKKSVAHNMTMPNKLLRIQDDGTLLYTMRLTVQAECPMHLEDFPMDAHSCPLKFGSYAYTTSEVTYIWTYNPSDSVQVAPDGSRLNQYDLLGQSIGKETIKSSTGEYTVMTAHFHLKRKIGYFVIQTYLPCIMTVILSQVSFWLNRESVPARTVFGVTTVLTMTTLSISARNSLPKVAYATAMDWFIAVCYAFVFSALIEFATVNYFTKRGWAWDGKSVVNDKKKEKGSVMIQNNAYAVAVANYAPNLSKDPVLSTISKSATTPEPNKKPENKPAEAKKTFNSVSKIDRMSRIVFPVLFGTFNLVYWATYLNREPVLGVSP
In short: (§1)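 Mice in groups of five received test compound or vehicle ip 1 h before 200 μCi/kg [3H]FNP iv and were killed 20 min later. Brains were homogenized in 40 volumes of ice-cold 50 mM Tris-HCl pH 7.7. Triplicate 1.0-mL samples were filtered on glass fiber, washed with cold buffer and counted. Bound FNP is given as % of vehicle-treated mice.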

[4] = Ability to displace [3H]flunitrazepam ([3H]-FNP) binding to mouse brain after intraperitoneal administration at a dose 320 umol/kg; assay type: functional, organism-based; details: at 320 µmol/kg
In short: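 Mice in groups of five got test agent or vehicle ip 1 h before iv [3H]FNP at 200 μCi/kg, then were killed 20 min later by cervical dislocation. Brains were frozen and homogenized in 40 volumes of ice-cold 50 mM Tris-HCl pH 7.7. Triplicate samples were filtered on glass fiber, washed with cold buffer and counted. Bound label is expressed as % of vehicle-treated mice.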

[5] = tested on: Mus musculus; assay: Activity tested to antagonise cyclic GMP after administration of isoniazid in mouse brain; assay type: functional
[6] = Toxicity measured in mouse by subcutaneous administration; assay type: organism-based; details: in vivo, sc
In short: (§2)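 Mouse LD50 in mg/kg after sc or ip dosing, by the route named in each line.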

[7] = Toxicity was measured in mouse by intraperitoneal administration; details: in vivo, ip; in short: as §2
[8] = tested on: Mus musculus; assay: Compound was tested for enhancement of [3H]Flunitrazepam ([3H]FNP) binding to mouse brain after intraperitoneal administration at a dose 32uM/kg, expressed as percent of control; assay type: functional; in short: as §1
[9] = tested on: Mus musculus; assay: Activity to antagonise mercaptopropionic acid (MPA) induced convulsions in mouse after subcutaneous administration; assay type: functional; details: sc
In short: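 Male Swiss CD mice (17–21 g), fasted 18 h, in groups of five. […] One hour later MPA 32 mg/kg ip. Protection meant no convulsions during 10 min of observation.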

[10] = tested on: Mus musculus; assay: Compound was tested for enhancement of [3H]Flunitrazepam ([3H]FNP) binding to mouse brain after intraperitoneal administration at a dose 10uM/kg, expressed as percent of control; assay type: functional; in short: as §1
[11] = Toxicity was measured in mouse by intraperitoneal administration; value ranges from 32-100; details: in vivo, ip; in short: as §2
[12] = tested on: Mus musculus; assay: Compound was tested for enhancement of [3H]flunitrazepam ([3H]-FNP) binding to mouse brain after intraperitoneal administration at a dose 3.2uM/kg, expressed as percent of control; assay type: functional; in short: as §1
[13] = tested on: Mus musculus; assay: Activity to antagonise cyclic GMP after administration of isoniazid in mouse brain; value ranges from 1-3.2; assay type: functional

Row | SMILES | ED50 [1] [mg/kg] | other results
1 | CN(C)/C=C1\C(=O)N(c2cccc(Cl)c2)c2ccc(Cl)cc21 | > 100 | –
2 | CCO/C=C1\C(=O)N(c2cccc(Cl)c2)c2ccccc21 | > 100 | –
3 | CN(C)/C=C1\C(=O)N(c2ccccc2Cl)c2ccccc21 | > 100 | ED50 [2]: 3.2 mg/kg
4 | CCN1CCC/C1=C1/C(=O)N(c2cccc(Cl)c2)c2ccccc21 | > 100 | Control [3]: 164%
5 | COc1ccc(N2C(=O)/C(=C3/CCCN3C)c3ccccc32)cc1F | 5.6 | Control [3]: 225%
6 | COc1c(C)cc(N2C(=O)/C(=C\N(C)C)c3ccccc32)cc1Cl | 15.3 | –
7 | COc1ccc(-n2c(O)c(C3=NCCC3)c3ccccc32)cc1F | 56 | –
8 | C/N=C\c1c(O)n(-c2cccc(Cl)c2)c2ccccc12 | > 100 | [3H]flunitrazepam binding [4]: 119%
9 | Oc1c(/C=N/Cc2ccccc2)c2ccccc2n1-c1cccc(Cl)c1 | > 100 | –
10 | CN(C)/C=C1\C(=O)N(c2cccc(C(F)(F)F)c2)c2ccccc21 | 22.2 | [3H]flunitrazepam binding [4]: 131%
11 | COc1ccc(N2C(=O)/C(=C\N(C)C)c3ccccc32)cc1F | 6.6 | [3H]flunitrazepam binding [4]: 194%
12 | Oc1c(C2=NCCCCC2)c2ccccc2n1-c1ccccc1 | > 100 | –
13 | N=Cc1c(O)n(-c2cccc(Cl)c2)c2ccccc12 | 22.1 | [3H]flunitrazepam binding [4]: 134%
14 | CN(C)/C=C1\C(=O)N(c2ccccc2)c2ccccc21 | > 100 | –
15 | NC(=O)CCC/N=C(\c1ccc(Cl)cc1)c1cc(F)ccc1O [PROGABIDE] | > 100 | ED50 [5]: < 32 mg/kg; LD50 [6]: > 1000 mg/kg; LD50 [7]: ~1000 mg/kg
16 | C/C(=C1/C(=O)N(c2ccccc2)c2cc(Cl)ccc21)N1CCCC1 | > 56 | [3H]flunitrazepam binding [4]: 213%
17 | CN(C)/C=C1\C(=O)N(c2cccc(Cl)c2)c2cccc(Cl)c21 | > 100 | –
18 | CN(C)/C=C1\C(=O)N(c2cccc(C(=O)N(C)C)c2)c2ccccc21 | > 100 | –
19 | CN1CCC/C1=C1/C(=O)N(c2ccccc2)c2cccc(Cl)c21 | > 100 | Control [3]: 190%
20 | CN(C)/C=C1\C(=O)N(c2cc(Cl)ccc2Cl)c2ccccc21 | > 100 | [3H]flunitrazepam binding [4]: 147%; ED50 [5]: ~10 mg/kg
21 | O=C1/C(=C\n2ccnc2)c2ccccc2N1c1cccc(Cl)c1 | > 100 | Control [3]: 139%
22 | CSc1ccc(N2C(=O)/C(=C\N(C)C)c3ccccc32)cc1 | 56 | –
23 | CN(C)/C=C1\C(=O)N(c2cccc(C=O)c2)c2ccccc21 | > 100 | –
24 | CN(C)/C=C1\C(=O)N(c2cccc(F)c2)c2ccccc21 | 39.9 | –
25 | CCCN(/C=C1\C(=O)N(c2cccc(Cl)c2)c2ccccc21)CCC | > 100 | –
26 | C/C(=C1/C(=O)N(c2cccc(Cl)c2)c2ccccc21)N(C)C | 13.3 | ED50 [5]: 1 mg/kg

Row | SMILES | ED50 [1] [mg/kg] | other results
27 | CCC/N=C/c1c(O)n(-c2cccc(Cl)c2)c2ccccc12 | > 56 | –
28 | CN(C)/C=C1\C(=O)N(c2cccc(-c3ccccc3)c2)c2ccccc21 | > 100 | –
29 | CN(/C=C1\C(=O)N(c2cccc(Cl)c2)c2ccccc21)c1ccccc1 | > 100 | [3H]flunitrazepam binding [4]: 133%
30 | O=C1/C(=C\N2CCCCC2)c2ccccc2N1c1cccc(Cl)c1 | > 56 | [3H]flunitrazepam binding [4]: 131%
31 | CN1CCC/C1=C1/C(=O)N(c2ccccc2)c2cc(Cl)ccc21 | > 100 | Control [3]: 158%
32 | CN(C)/C=C1\C(=O)N(c2cccc([N+](=O)[O-])c2)c2ccccc21 | > 100 | [3H]flunitrazepam binding [4]: 171%
33 | COc1ccc(N2C(=O)/C(=C(/C)N(C)C)c3ccccc32)cc1F | > 100 | [3H]flunitrazepam binding [4]: 157%
34 | CC(=N)c1c(O)n(-c2cccc(Cl)c2)c2ccccc12 | > 100 | [3H]flunitrazepam binding [4]: 103%
35 | CN(C)/C(=C1\C(=O)N(c2cccc(Cl)c2)c2ccccc21)c1ccccc1 | > 100 | –
36 | CC(=N)c1c(O)n(-c2ccccc2)c2cc(Cl)ccc12 | > 56 | –
37 | COc1ccc(N2C(=O)/C(=C\N(C)C)c3ccccc32)cc1OC | > 100 | [3H]flunitrazepam binding [4]: 138%; ED50 [5]: < 10 mg/kg
38 | CCc1cccc(N2C(=O)/C(=C\N(C)C)c3ccccc32)c1 | 14.1 | –
39 | COc1ccc(N2C(=O)/C(=C3/CCCN3C)c3ccccc32)cc1Cl | – | Control [8]: 159%; ED50 [9]: 3.6 mg/kg; LD50 [6]: ≥ 320 mg/kg; Control [10]: 128%; LD50 [11]: 32 mg/kg; Control [3]: 220%; Control [12]: 115%
40 | CCOc1cccc(N2C(=O)/C(=C\N(C)C)c3ccccc32)c1 | 27.9 | –
41 | COc1cccc(N2C(=O)/C(=C\N(C)C)c3ccccc32)c1 | 27.9 | [3H]flunitrazepam binding [4]: 217%; ED50 [5]: < 10 mg/kg
42 | COc1ccc2c(c1)/C(=C/N(C)C)C(=O)N2c1cccc(Cl)c1 | > 100 | –
43 | CN(C)/C=C1\C(=O)N(c2cccc(C#N)c2)c2ccccc21 | > 100 | [3H]flunitrazepam binding [4]: 192%
44 | COc1ccc(N2C(=O)/C(=C\N(C)C)c3ccccc32)cc1C | 9.1 | –
45 | CN1CCC/C1=C1/C(=O)N(c2ccccc2)c2ccccc21 | > 100 | Control [3]: 143%
46 | CN(C)/C=C1\C(=O)N(c2cc(Cl)cc(Cl)c2)c2ccccc21 | > 100 | [3H]flunitrazepam binding [4]: 153%
47 | O=C1/C(=C\N2CCCC2)c2ccccc2N1c1cccc(Cl)c1 | > 100 | –
48 | CN(C)C(=O)c1cccc(N2C(=O)/C(=C3/CCCN3C)c3ccccc32)c1 | > 100 | Control [3]: 164%
49 | CN(/C=C1\C(=O)N(c2cccc(Cl)c2)c2ccccc21)Cc1ccccc1 | > 100 | Control [3]: 135%
50 | CN(C)/C=C1\C(=O)N(c2cccc(Cl)c2)c2c(Cl)cccc21 | > 100 | [3H]flunitrazepam binding [4]: 169%
51 | O=C1/C(=C\N2CCOCC2)c2ccccc2N1c1cccc(Cl)c1 | > 100 | [3H]flunitrazepam binding [4]: 121%
52 | Cc1ccc(N2C(=O)/C(=C\N(C)C)c3ccccc32)cc1 | 56 | –

Row | SMILES | ED50 [1] [mg/kg] | other results
53 | COc1ccc(N2C(=O)/C(=C\N(C)C)c3ccccc32)cc1Cl | 7.2 | [3H]flunitrazepam binding [4]: 244%
54 | CN(C)/C=C1\C(=O)N(c2cccc(O)c2)c2ccccc21 | > 100 | –
55 | Cc1ccccc1N1C(=O)/C(=C\N(C)C)c2ccccc21 | 18 | –
56 | O=C1/C(=C2/CCCN2Cc2ccc(Cl)cc2)c2ccccc2N1c1cccc(Cl)c1 | > 100 | Control [3]: 131%
57 | CN(C)/C=C1\C(=O)N(c2ccc(N(C)C)cc2)c2ccccc21 | > 100 | –
58 | COc1ccc(N2C(=O)/C(=C(/C)N(C)C)c3ccccc32)cc1Cl | 2.8 | –
59 | CN1CCC/C1=C1/C(=O)N(c2cccc(Cl)c2)c2cc(Cl)ccc21 | > 100 | Control [3]: 189%
60 | COc1ccc(N2C(=O)/C(=C\N(C)C)c3ccccc32)cc1 | 48.2 | [3H]flunitrazepam binding [4]: 153%
61 | O=C1/C(=C2/CCCN2Cc2ccccc2)c2ccccc2N1c1cccc(Cl)c1 | > 100 | Control [3]: 149%
62 | N=C(c1c(O)n(-c2cccc(Cl)c2)c2ccccc12)C(F)(F)F | > 56 | –
63 | CN(C)/C=C1\C(=O)N(c2cccc(Br)c2)c2ccccc21 | > 100 | –
64 | CN(C)/C=C1\C(=O)N(c2ccccc2)c2cc(Cl)ccc21 | > 100 | –
65 | COc1ccc(N2C(=O)/C(=C(/C)N(C)C)c3ccccc32)cc1 | > 100 | –
66 | C/C(=C1/C(=O)N(c2ccccc2)c2cc(Cl)ccc21)N(C)C | 35.9 | –
67 | CN1CCCC/C1=C1/C(=O)N(c2cccc(Cl)c2)c2ccccc21 | > 100 | Control [3]: 135%
68 | CN(C)/C=C1\C(=O)N(c2ccc(Cl)cc2)c2ccccc21 | > 100 | –
69 | Cc1cccc(N2C(=O)/C(=C\N(C)C)c3ccccc32)c1 | 14.1 | [3H]flunitrazepam binding [4]: 184%
70 | CN1CCC/C1=C1/C(=O)N(c2cccc(C#N)c2)c2ccccc21 | > 100 | Control [3]: 121%
71 | CN(C)/C=C1\C(=O)N(c2cccc(Cl)c2)c2cc(Cl)ccc21 | > 100 | –
72 | C/C(=C1/C(=O)N(c2cccc(C)c2)c2ccccc21)N(C)C | 17.8 | –
73 | COc1ccc(Cl)cc1N1C(=O)/C(=C\N(C)C)c2ccccc21 | > 100 | [3H]flunitrazepam binding [4]: 149%
74 | O=C1/C(=C2/CCCN2c2ccccc2)c2ccccc2N1c1cccc(Cl)c1 | > 100 | Control [3]: 125%
75 | CN(C)/C=C1\C(=O)N(c2cccc(Cl)c2)c2ccccc21 | 26.1 | ED50 [13]: 1 mg/kg
76 | Oc1c(C2=NCCCCC2)c2ccccc2n1-c1cccc(Cl)c1 | > 100 | Control [3]: 138%
77 | CN1CCC/C1=C1/C(=O)N(c2ccc(Cl)cc2)c2ccccc21 | > 56 | Control [3]: 127%
78 | CCN(/C=C1\C(=O)N(c2cccc(Cl)c2)c2ccccc21)CC | 18 | –
